# From article PMC6982609 (Nature chemical biology, 2019)
# Assays:
# [1] = test system: MDA-MB-468 cells; assay: Live-cell imaging proliferation/cell death assay with ER-stress inducer; type: cell-based
# Method in brief: (§1)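 Cells (1 to 3 × 10^3 per well) were seeded in 96-well plates in duplicate and dosed at the indicated concentrations. Plates were imaged in an IncuCyte live-cell system inside a 37 °C, 5% CO2 incubator. Confluence was derived from phase-contrast images. For cell death, medium contained 1.5 μM DRAQ7, and red-fluorescent dead-cell counts were recorded by automated fluorescence microscopy.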
# [2] = test system: MDA-MB-231 cells; assay: as above; type: cell-based
# Method in brief: as §1
# [3] = test system: TNBC cells; assay: Growth inhibition of TNBC cells by EZH2 inhibitors; type: cell-based
# [4] = test system: EZH2; settings: read-out: IC50 for EZH2; cited from earlier work
compound,measurement,setting,value
tunicamycin,induction of cell death,[1],effectively induced cell death
same,induction of cell death,[2],not in MDA-MB-231 cells
CC[C@H](C)n1cc(C)c2c(C(=O)NCc3c(C)cc(C)[nH]c3=O)cc(-c3ccc(N4CCNCC4)nc3)cc21 [GSK126],growth inhibition and apoptosis induction in TNBC cells,[3],failed to inhibit growth
"COc1cc(C)[nH]c(=O)c1CNC(=O)c1c(C)n([C@H](C)C2CCN(CC(F)(F)F)CC2)c2ccccc12 [CPI-1205, (R)-N-((4-methoxy-6-methyl-2-oxo-1,2-dihydropyridin-3-yl)methyl)-2-methyl-1-(1-(1-(2,2,2-trifluoroethyl)piperidin-4-yl)ethyl)-1H-indole-3-carboxamide]",growth inhibition and apoptosis induction in TNBC cells,[3],failed to inhibit growth
CCCc1cc(C)[nH]c(=O)c1CNC(=O)c1cc(-c2ccc(N3CCN(C(=O)CCOCCOCCOCCOCCOCCOCCOCCOCCOCCOCCOCCOCCNC(=O)CCCC[C@@H]4SC[C@@H]5NC(=O)N[C@@H]54)CC3)nc2)cc2c1cnn2C(C)C [UNC2399],IC50,[4],17 nM
